From ChEMBL document CHEMBL1141534, “Synthesis of all stereoisomers of 3-hydroxypipecolic acid and 3-hydroxy-4,5-dehydropipecolic acid and their evaluation as glycosidase inhibitors” (Bioorg Med Chem Lett, 2008)

How the values were obtained:
[1] = test system: alpha-N-acetylgalactosaminidase (Gallus gallus); assay: Inhibition of chick liver alpha-N-acetylgalactosaminidase; design: concentration or dose not given beside the values; settings: concentration not given here
Escherichia coli = assay: Inhibition of Escherichia coli beta-glucuronidase; design: concentration or dose not given beside the values; settings: concentration not given here
In short: (§1)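 Enzyme activity was measured with the matching p-nitrophenyl glycoside as substrate at 10 mM, at each enzyme's optimum pH, with a suitable amount of enzyme per reaction. For line 4, the α-N-acetylgalactosaminidase came from chicken liver.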

[2] = target: T1, Beta-glucuronidase (Bos taurus) (UniProt A3KMY8); assay: Inhibition of bovine liver beta-glucuronidase; design: concentration or dose not given beside the values; settings: concentration not given here
T1 sequence (whole entry): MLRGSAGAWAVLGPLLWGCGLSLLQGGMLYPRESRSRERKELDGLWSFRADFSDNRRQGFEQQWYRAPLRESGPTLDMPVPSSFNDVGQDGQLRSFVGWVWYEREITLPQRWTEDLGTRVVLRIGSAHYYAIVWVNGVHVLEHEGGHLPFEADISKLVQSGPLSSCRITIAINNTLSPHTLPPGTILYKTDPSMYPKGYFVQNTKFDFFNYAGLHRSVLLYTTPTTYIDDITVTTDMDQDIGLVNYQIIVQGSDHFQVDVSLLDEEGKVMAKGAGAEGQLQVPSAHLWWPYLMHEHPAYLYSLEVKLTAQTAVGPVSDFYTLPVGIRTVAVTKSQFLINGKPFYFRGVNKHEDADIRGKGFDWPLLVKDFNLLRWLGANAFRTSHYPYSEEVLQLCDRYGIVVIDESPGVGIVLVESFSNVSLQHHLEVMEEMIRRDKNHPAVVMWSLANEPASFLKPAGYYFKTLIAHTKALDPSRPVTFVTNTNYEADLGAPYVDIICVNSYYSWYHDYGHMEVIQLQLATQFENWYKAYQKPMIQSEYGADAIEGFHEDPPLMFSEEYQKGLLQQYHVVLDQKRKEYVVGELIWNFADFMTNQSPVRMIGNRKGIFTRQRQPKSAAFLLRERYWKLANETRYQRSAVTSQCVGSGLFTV
In short: as §1

Bos taurus = organism: Bos taurus; assay: (§2) Inhibition of bovine kidney beta-N-acetylglucosaminidase; design: concentration or dose not given beside the values; settings: concentration not given here
In short: as §1

[3] = as §2; design: species or system Bos taurus
In short: as §1

Row | SMILES | inhibition [1] [%] | inhibition (Escherichia coli) [%] | inhibition [2] [%] | inhibition (Bos taurus) [%] | IC50 [3] [µM]
1 | O=C(O)[C@@H]1NCC=C[C@@H]1O | 1.3 | 0.9 | 10 | 0.8 | 
2 | O=C(O)[C@@H]1NCCC[C@H]1O | 1.3 | 20 | 0.62 | 32 | 
3 | O=C(O)[C@H]1NCCC[C@@H]1O | 5.2 | 31 | 0.89 | 38 | 
4 | O=C(O)[C@H]1NCCC[C@H]1O | 2.5 | 24 | 0.18 | 20 | 
5 | O=C(O)[C@@H]1NCCC[C@@H]1O | 3.2 | 23 | 15 | 47 | 

Continued, values first:

Row | inhibition [1] [%] | inhibition (Escherichia coli) [%] | inhibition [2] [%] | inhibition (Bos taurus) [%] | IC50 [3] [µM] | SMILES
6 | 3.2 | 0.9 | 0.2 | 15 |  | O=C(O)[C@@H]1NCC=C[C@H]1O
7 | 25 | 2 | 19 | 58 | 720 | O=C(O)[C@H]1NCC=C[C@@H]1O
8 | 0.2 | 3.3 | 8.6 | 7.3 |  | O=C(O)[C@H]1NCC=C[C@H]1O
